Experimental data published in ChEMBL document CHEMBL1126585, “Effect of N-methyl substitution of the peptide bonds in luteinizing hormone-releasing hormone agonists” (J Med Chem, 1993).
Square brackets hold non-standard residues; d marks the D form. Peptide text beside a SMILES is read from it. 1Nal = N[C@@H](Cc1cccc2ccccc12)C(=O)O; NMeF = CN[C@@H](Cc1ccccc1)C(=O)O; pGlu = O=C1CC[C@@H](C(=O)O)N1; NMeS = CN[C@@H](CO)C(=O)O

Tests used:
[1] = Clearance in rat after iv dose (100 ug/kg); type: ADME, organism-based; conditions: in vivo, 0.1 mg/kg
Outline: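 Castrate male rats given 100 μg/kg iv bolus; blood sampled over 6 h with EDTA anticoagulant. Plasma levels by RIA with antibody recognizing C-terminal Leu-Arg-Pro-NHEt or Leu-Arg-Pro-GlyNH₂ (rabbit antisera C-402 with [125I-Tyr⁵]leuprolide tracer, or 5328W with [125I-Tyr⁵,DLys⁶]LHRH). AUC by trapezoidal rule; whole-body clearance = dose/AUC, mL/min per kg.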

Rattus norvegicus [2] = organism: Rattus norvegicus; test: Intestinal stability against rat jejunum sac, activity is expressed as T1/2; type: functional
Outline: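 Rat jejunal sac in vitro; T1/2 taken as time, in min, for lumenal compound concentration to fall by 50%.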

Rattus norvegicus [3] = organism: Rattus norvegicus; test: Tested in vitro for LH release from cultured rat pituitary cells, activity is expressed as pD2 value; type: functional, Pituitary gland cell
Outline: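 Cultured rat pituitary cells; LH release measured across agonist concentrations; pD2 = negative log of agonist concentration giving 50% of maximal LH release.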

chymotrypsin = test: Chymotrypsin degradation half-life was determined; type: ADME
Rattus norvegicus [4] = organism: Rattus norvegicus; test: In vitro for LH release inhibition from cultured rat pituitary cells, activity is expressed as pA2 value; type: functional, cell-based; conditions: Pituitary gland cell, read-out: pA2 (converted)
Outline: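 Cultured rat pituitary cells releasing LH in response to agonist; pA2 = negative log of antagonist concentration requiring 2-fold more agonist for LH release.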

Row | SMILES | clearance [1] | half-life (chymotrypsin) | T1/2 (Rattus norvegicus [2]) | pD2 (Rattus norvegicus [3]) | Kb (Rattus norvegicus [4])
1 | CCNC(=O)[C@@H]1CCCN1C(=O)[C@H](CCCN=C(N)N)NC(=O)[C@H](CC(C)C)NC(=O)[C@@H](Cc1c[nH]c2ccccc12)NC(=O)[C@H](Cc1ccc(O)cc1)NC(=O)[C@H](CO)NC(=O)[C@H](Cc1c[nH]c2ccccc12)NC(=O)[C@H](Cc1ccccc1)N(C)C(=O)[C@@H]1CCC(=O)N1 ([pGlu][NMeF]WSY[dW]LRP-NHEt) | 44.5 mL/min/kg | 3.7 min | 44.4 min |  | 
2 | CCNC(=O)[C@@H]1CCCN1C(=O)[C@H](CCCN=C(N)N)NC(=O)[C@H](CC(C)C)NC(=O)[C@@H](CC(C)C)N(C)C(=O)[C@H](Cc1ccc(O)cc1)NC(=O)[C@H](CO)NC(=O)[C@H](Cc1c[nH]c2ccccc12)NC(=O)[C@H](Cc1c[nH]cn1)NC(=O)[C@@H]1CCC(=O)N1 |  |  | 54 min | 9.61 | 
3 | CCNC(=O)[C@@H]1CCCN1C(=O)[C@H](CCCN=C(N)N)NC(=O)[C@H](CC(C)C)NC(=O)[C@@H](Cc1c[nH]c2ccccc12)NC(=O)[C@H](Cc1ccc(O)cc1)NC(=O)[C@H](CO)NC(=O)[C@H](Cc1c[nH]c2ccccc12)NC(=O)[C@H](Cc1ccccc1)NC(=O)[C@@H]1CCC(=O)N1 ([pGlu]FWSY[dW]LRP-NHEt) | 28.8 mL/min/kg |  | 10.8 min |  | 
4 | CC(C)C[C@H](NC(=O)[C@@H](Cc1ccc2ccccc2c1)NC(=O)[C@H](Cc1ccc(O)cc1)NC(=O)[C@H](CO)NC(=O)[C@H](Cc1c[nH]c2ccccc12)NC(=O)[C@H](Cc1cnc[nH]1)NC(=O)[C@@H]1CCC(=O)N1)C(=O)N[C@@H](CCCNC(=N)N)C(=O)N1CCC[C@H]1C(=O)NCC(N)=O [NAFARELIN] | 5.5 mL/min/kg | 0.5 min |  | 11.05 | 
5 | CC(C)C[C@H](NC(=O)[C@@H](Cc1ccc2ccccc2c1)NC(=O)[C@H](Cc1ccc(O)cc1)N(C)C(=O)[C@H](CO)NC(=O)[C@H](Cc1c[nH]c2ccccc12)NC(=O)[C@H](Cc1c[nH]cn1)NC(=O)[C@@H]1CCC(=O)N1)C(=O)N[C@@H](CCCN=C(N)N)C(=O)N1CCC[C@H]1C(=O)NCC(N)=O | 3.4 mL/min/kg | > 60 min | 33 min | 10.95 | 
6 | CC(C)C[C@H](NC(=O)[C@@H](Cc1ccc2ccccc2c1)NC(=O)[C@H](Cc1ccc(O)cc1)NC(=O)[C@H](CO)NC(=O)[C@H](Cc1c[nH]c2ccccc12)NC(=O)[C@H](Cc1c[nH]cn1)NC(=O)[C@@H]1CCC(=O)N1)C(=O)N(C)[C@@H](CCCN=C(N)N)C(=O)N1CCC[C@H]1C(=O)NCC(N)=O | 3.87 mL/min/kg |  |  |  | 11.2 nM
7 | CC(C)C[C@H](NC(=O)[C@@H](Cc1ccc2ccccc2c1)NC(=O)[C@H](Cc1ccc(O)cc1)NC(=O)[C@H](CO)N(C)C(=O)[C@H](Cc1c[nH]c2ccccc12)NC(=O)[C@H](Cc1c[nH]cn1)NC(=O)[C@@H]1CCC(=O)N1)C(=O)N[C@@H](CCCN=C(N)N)C(=O)N1CCC[C@H]1C(=O)NCC(N)=O | 27.6 mL/min/kg | > 60 min | 47 min | 11.3 | 
8 | CC(C)C[C@H](NC(=O)[C@@H](Cc1ccc2ccccc2c1)NC(=O)[C@H](Cc1ccc(O)cc1)NC(=O)[C@H](CO)NC(=O)[C@H](Cc1c[nH]c2ccccc12)NC(=O)[C@H](Cc1ccccc1)N(C)C(=O)[C@@H]1CCC(=O)N1)C(=O)N[C@@H](CCCN=C(N)N)C(=O)N1CCC[C@H]1C(=O)NCC(N)=O |  |  |  |  | 1.58 nM

Now from value to molecule, other results behind:

Row | clearance [1] | half-life (chymotrypsin) | SMILES | T1/2 (Rattus norvegicus [2]) | pD2 (Rattus norvegicus [3]) | Kb (Rattus norvegicus [4])
9 | 8.3 mL/min/kg | 1 min | CCNC(=O)[C@@H]1CCCN1C(=O)[C@H](CCCN=C(N)N)NC(=O)[C@H](CC(C)C)N(C)C(=O)[C@@H](CC(C)C)NC(=O)[C@H](Cc1ccc(O)cc1)NC(=O)[C@H](CO)NC(=O)[C@H](Cc1c[nH]c2ccccc12)NC(=O)[C@H](Cc1c[nH]cn1)NC(=O)[C@@H]1CCC(=O)N1 | 4.1 min | 10.45 | 
10 | 16.4 mL/min/kg |  | CCNC(=O)[C@@H]1CCCN1C(=O)[C@H](CCCN=C(N)N)NC(=O)[C@H](CC(C)C)NC(=O)[C@@H](Cc1c[nH]c2ccccc12)NC(=O)[C@H](Cc1ccc(O)cc1)NC(=O)[C@H](CO)NC(=O)[C@H](Cc1c[nH]c2ccccc12)NC(=O)[C@H](Cc1cnc[nH]1)N(C)C(=O)[C@@H]1CCC(=O)N1 |  |  | 5.5 nM
11 | 9.77 mL/min/kg | 1 min | CC(C)C[C@H](NC(=O)[C@@H](CC(C)C)NC(=O)[C@H](Cc1ccc(O)cc1)NC(=O)[C@H](CO)NC(=O)[C@H](Cc1c[nH]c2ccccc12)NC(=O)[C@H](Cc1c[nH]cn1)NC(=O)[C@@H]1CCC(=O)N1)C(=O)N[C@@H](CCCN=C(N)N)C(=O)N1CCC[C@H]1C(=O)N(C)CC(N)=O | 8.4 min | 8.73 | 
12 | 31 mL/min/kg | 6 min | CCNC(=O)[C@@H]1CCCN1C(=O)[C@H](CCCN=C(N)N)NC(=O)C(CC(C)C)NC(=O)C(CC(C)C)NC(=O)[C@H](Cc1ccc(O)cc1)NC(=O)[C@H](CO)NC(=O)[C@H](Cc1c[nH]c2ccccc12)NC(=O)[C@H](Cc1ccccc1)N(C)C(=O)[C@@H]1CCC(=O)N1 (stereo in doubt) | 18 min |  | 29.5 nM
13 |  | 1 min | CCNC(=O)[C@@H]1CCCN1C(=O)[C@H](CCCN=C(N)N)N(C)C(=O)[C@H](CC(C)C)NC(=O)[C@@H](CC(C)C)NC(=O)[C@H](Cc1ccc(O)cc1)NC(=O)[C@H](CO)NC(=O)[C@H](Cc1c[nH]c2ccccc12)NC(=O)[C@H](Cc1c[nH]cn1)NC(=O)[C@@H]1CCC(=O)N1 | 6.6 min | 7 | 
14 | 16.9 mL/min/kg | > 60 min | CCNC(=O)[C@@H]1CCCN1C(=O)[C@H](CCCN=C(N)N)NC(=O)[C@H](CC(C)C)NC(=O)[C@@H](CC(C)C)NC(=O)[C@H](Cc1ccc(O)cc1)NC(=O)[C@H](CO)N(C)C(=O)[C@H](Cc1c[nH]c2ccccc12)NC(=O)[C@H](Cc1c[nH]cn1)NC(=O)[C@@H]1CCC(=O)N1 ([pGlu]HW[NMeS]Y[dL]LRP-NHEt) | > 90 min |  | 
15 | 28.4 mL/min/kg | > 15 min | CCNC(=O)[C@@H]1CCCN1C(=O)[C@H](CCCN=C(N)N)NC(=O)[C@H](CC(C)C)NC(=O)[C@@H](CC(C)C)NC(=O)[C@H](Cc1ccc(O)cc1)NC(=O)[C@H](CO)NC(=O)[C@H](Cc1cccc2ccccc12)NC(=O)[C@H](Cc1c[nH]cn1)NC(=O)[C@@H]1CCC(=O)N1 ([pGlu]H[1Nal]SY[dL]LRP-NHEt) | 25 min |  | 
16 | 14.4 mL/min/kg | > 60 min | CCNC(=O)[C@@H]1CCCN1C(=O)[C@H](CCCN=C(N)N)NC(=O)[C@H](CC(C)C)NC(=O)[C@@H](CC(C)C)NC(=O)[C@H](Cc1ccc(O)cc1)NC(=O)[C@H](CO)NC(=O)[C@H](Cc1cccc2ccccc12)N(C)C(=O)[C@H](Cc1c[nH]cn1)NC(=O)[C@@H]1CCC(=O)N1 | 44 min |  | 257 nM
17 | 7.16 mL/min/kg | 7 min | CCNC(=O)[C@@H]1CCCN1C(=O)[C@H](CCCN=C(N)N)NC(=O)C(CC(C)C)NC(=O)C(CC(C)C)NC(=O)[C@H](Cc1ccc(O)cc1)NC(=O)[C@H](CO)NC(=O)[C@H](Cc1c[nH]c2ccccc12)NC(=O)[C@H](Cc1c[nH]cn1)N(C)C(=O)[C@@H]1CCC(=O)N1 (stereo in doubt) |  |  | 
18 | 9 mL/min/kg | 1 min | CCNC(=O)[C@@H]1CCCN1C(=O)[C@H](CCCNC(=N)N)NC(=O)[C@H](CC(C)C)NC(=O)[C@@H](CC(C)C)NC(=O)[C@H](Cc1ccc(O)cc1)NC(=O)[C@H](CO)NC(=O)[C@H](Cc1c[nH]c2ccccc12)NC(=O)[C@H](Cc1c[nH]cn1)NC(=O)[C@@H]1CCC(=O)N1 [LEUPROLIDE] | 4 min |  | 
19 | 21 mL/min/kg | 1 min | CCNC(=O)[C@@H]1CCCN1C(=O)[C@H](CCCN=C(N)N)NC(=O)[C@H](CC(C)C)NC(=O)[C@@H](CC(C)C)N(C)C(=O)[C@H](Cc1ccc(O)cc1)NC(=O)[C@H](CO)NC(=O)[C@H](Cc1c[nH]c2ccccc12)NC(=O)[C@H](Cc1cnc[nH]1)NC(=O)[C@@H]1CCC(=O)N1 |  |  | 
20 | 8.2 mL/min/kg | > 60 min | CCNC(=O)[C@@H]1CCCN1C(=O)[C@H](CCCN=C(N)N)NC(=O)[C@H](CC(C)C)NC(=O)[C@@H](CC(C)C)NC(=O)[C@H](Cc1ccc(O)cc1)N(C)C(=O)[C@H](CO)NC(=O)[C@H](Cc1c[nH]c2ccccc12)NC(=O)[C@H](Cc1cnc[nH]1)NC(=O)[C@@H]1CCC(=O)N1 |  |  | 
